# Data as given in ChEMBL document CHEMBL1144594, “Synthesis and biological evaluation of 4-amino derivatives of benzimidazoquinoxaline, benzimidazoquinoline, and benzopyrazoloquinazoline as potent IKK inhibitors” (Bioorg Med Chem Lett, 2007).
# Calls of active or inactive are those of the source. The calls are words filed in the database; no cut-off is given here.
# What was measured:
# [1] = molecular target: T1, Inhibitor of nuclear factor kappa-B kinase subunit alpha (Homo sapiens, UniProt O15111); test: Inhibition of IKK1
# T1 sequence (O15111 whole entry): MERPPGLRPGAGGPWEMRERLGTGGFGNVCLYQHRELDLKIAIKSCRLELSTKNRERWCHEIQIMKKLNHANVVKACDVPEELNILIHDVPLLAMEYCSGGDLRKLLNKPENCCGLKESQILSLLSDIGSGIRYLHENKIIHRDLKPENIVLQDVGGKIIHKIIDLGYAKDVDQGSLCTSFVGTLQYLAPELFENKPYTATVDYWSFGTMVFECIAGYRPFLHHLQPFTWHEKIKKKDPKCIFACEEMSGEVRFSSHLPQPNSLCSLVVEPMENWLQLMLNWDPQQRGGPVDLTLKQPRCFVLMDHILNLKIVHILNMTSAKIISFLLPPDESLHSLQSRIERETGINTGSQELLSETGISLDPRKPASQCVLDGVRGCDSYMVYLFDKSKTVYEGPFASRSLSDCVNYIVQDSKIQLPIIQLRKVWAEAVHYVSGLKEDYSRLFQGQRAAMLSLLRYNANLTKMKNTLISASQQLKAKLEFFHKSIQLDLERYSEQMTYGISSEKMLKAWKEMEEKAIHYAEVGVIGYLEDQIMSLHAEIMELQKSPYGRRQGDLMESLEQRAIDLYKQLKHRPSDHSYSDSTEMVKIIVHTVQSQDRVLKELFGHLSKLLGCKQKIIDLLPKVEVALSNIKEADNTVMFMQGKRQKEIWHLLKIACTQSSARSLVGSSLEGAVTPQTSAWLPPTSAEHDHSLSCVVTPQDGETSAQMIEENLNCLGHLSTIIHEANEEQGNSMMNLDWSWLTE
# Summary of the method: (§1)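 Enzyme (IKK-2 or IKK-1, typically 0.5 µg/mL final) added at 30 °C to 50 µg/mL GST-IκBα substrate and 20 µM ATP. Read-out is GST-IκBα phosphorylation. IC50 is from a single experiment.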
# [2] = molecular target: T2, Inhibitor of nuclear factor kappa-B kinase subunit beta (Homo sapiens, UniProt O14920); test: Inhibition of LPS-induced TNFalpha secretion in THP1 cells; type: functional, cell-based, THP-1
# T2 sequence (O14920 whole entry): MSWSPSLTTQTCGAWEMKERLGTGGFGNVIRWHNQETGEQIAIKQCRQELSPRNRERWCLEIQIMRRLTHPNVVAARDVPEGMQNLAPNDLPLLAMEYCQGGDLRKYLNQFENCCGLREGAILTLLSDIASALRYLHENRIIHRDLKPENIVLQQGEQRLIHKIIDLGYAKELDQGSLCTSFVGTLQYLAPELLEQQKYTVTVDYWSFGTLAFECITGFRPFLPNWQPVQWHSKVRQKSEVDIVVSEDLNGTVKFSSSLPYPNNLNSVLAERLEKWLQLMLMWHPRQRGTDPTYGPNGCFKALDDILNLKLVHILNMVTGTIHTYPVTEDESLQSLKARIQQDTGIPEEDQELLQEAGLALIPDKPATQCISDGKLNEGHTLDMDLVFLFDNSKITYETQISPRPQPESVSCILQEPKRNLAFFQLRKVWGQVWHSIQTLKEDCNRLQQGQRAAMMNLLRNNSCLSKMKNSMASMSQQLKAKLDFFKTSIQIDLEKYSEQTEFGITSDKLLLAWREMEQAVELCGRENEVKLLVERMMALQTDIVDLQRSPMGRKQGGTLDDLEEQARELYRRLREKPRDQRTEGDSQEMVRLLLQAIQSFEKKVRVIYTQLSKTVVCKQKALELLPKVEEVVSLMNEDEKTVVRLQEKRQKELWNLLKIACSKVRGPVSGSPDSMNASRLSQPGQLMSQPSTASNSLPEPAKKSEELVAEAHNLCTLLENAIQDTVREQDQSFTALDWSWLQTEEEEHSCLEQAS
# [3] = species on record: Homo sapiens; test: Selectivity for human IKK2 over human IKK1
# [4] = molecular target: T2, Inhibitor of nuclear factor kappa-B kinase subunit beta; test: Inhibition of IKK2; summary of the method: as §1
# [5] = tested on: Mus musculus; test: Reduction of LPS-induced serum TNFalpha levels in BALB/c mouse at 10 mg/kg, po relative to control; type: functional; parameters: scale not given: the % may be the effect or the level left
# Summary of the method: (§2)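 Female BALB/c mice, 6–8 weeks old, got inhibitor in 0.2 mL aqueous solution by oral gavage. One hour later they were challenged ip with 1 µg E. coli O111:B4 LPS in 500 µL PBS. Serum was taken 90 min after challenge and TNF-α measured by EIA. Inhibition is relative to vehicle-only LPS-challenged controls.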
# [6] = tested on: Mus musculus; test: Reduction of LPS-induced serum TNFalpha levels in BALB/c mouse at 100 mg/kg, po relative to control; type: functional, organism-based; parameters: dose 100 mg/kg; summary of the method: as §2
# [7] = tested on: Mus musculus; test: Reduction of LPS-induced serum TNFalpha levels in BALB/c mouse at 30 mg/kg, po relative to control; type: functional; parameters: scale not given: the % may be the effect or the level left; summary of the method: as §2
# [8] = molecular target: Tyrosine-protein kinase Lck (Homo sapiens) (UniProt P06239); test: Inhibition of LCK at 50 uM
# [9] = molecular target: T3, Inhibitor of nuclear factor kappa-B kinase subunit epsilon (Homo sapiens) (UniProt Q14164); test: Inhibition of IKKepsilon at 50 uM
# T3 sequence (whole entry): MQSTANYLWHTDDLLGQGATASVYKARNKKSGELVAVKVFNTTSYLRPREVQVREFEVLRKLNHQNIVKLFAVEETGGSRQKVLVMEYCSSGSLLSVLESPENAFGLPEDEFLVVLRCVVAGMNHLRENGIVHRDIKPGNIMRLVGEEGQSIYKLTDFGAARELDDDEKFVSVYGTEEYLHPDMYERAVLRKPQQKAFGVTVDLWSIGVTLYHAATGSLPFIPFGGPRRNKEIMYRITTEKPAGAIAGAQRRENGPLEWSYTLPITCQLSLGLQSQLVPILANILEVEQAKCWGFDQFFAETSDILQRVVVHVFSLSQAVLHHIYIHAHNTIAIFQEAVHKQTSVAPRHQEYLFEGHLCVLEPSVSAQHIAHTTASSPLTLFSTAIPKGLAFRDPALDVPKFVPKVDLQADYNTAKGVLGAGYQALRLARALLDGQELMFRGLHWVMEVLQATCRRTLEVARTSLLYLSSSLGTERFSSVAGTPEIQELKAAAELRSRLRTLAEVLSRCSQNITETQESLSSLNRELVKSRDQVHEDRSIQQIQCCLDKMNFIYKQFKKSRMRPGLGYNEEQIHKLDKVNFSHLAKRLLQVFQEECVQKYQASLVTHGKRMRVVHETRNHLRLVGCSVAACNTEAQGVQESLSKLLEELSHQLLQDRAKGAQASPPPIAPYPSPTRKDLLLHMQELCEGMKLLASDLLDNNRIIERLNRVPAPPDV
# [10] = molecular target: T4, Tyrosine-protein kinase ITK/TSK (Homo sapiens) (UniProt Q08881); test: Inhibition of EMT at 50 uM
# T4 sequence (whole entry): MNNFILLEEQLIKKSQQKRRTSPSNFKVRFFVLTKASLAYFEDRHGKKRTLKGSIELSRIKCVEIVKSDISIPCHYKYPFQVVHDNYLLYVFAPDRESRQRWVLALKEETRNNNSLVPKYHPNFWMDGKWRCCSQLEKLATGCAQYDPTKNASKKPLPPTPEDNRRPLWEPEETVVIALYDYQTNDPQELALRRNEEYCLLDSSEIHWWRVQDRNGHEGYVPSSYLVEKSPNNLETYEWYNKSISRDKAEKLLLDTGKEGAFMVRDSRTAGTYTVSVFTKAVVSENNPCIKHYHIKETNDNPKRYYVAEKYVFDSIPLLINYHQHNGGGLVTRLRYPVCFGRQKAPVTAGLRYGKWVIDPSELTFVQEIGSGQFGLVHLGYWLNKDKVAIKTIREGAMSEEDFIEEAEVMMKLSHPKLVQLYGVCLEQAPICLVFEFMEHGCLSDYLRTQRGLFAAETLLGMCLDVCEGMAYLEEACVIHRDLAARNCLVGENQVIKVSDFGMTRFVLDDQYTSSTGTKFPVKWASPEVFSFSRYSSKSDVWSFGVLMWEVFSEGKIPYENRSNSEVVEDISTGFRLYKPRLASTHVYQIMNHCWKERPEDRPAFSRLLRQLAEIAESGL
# Chain of Tyrosine-protein kinase Lck (Homo sapiens) (P06239 2-509 limits assumed): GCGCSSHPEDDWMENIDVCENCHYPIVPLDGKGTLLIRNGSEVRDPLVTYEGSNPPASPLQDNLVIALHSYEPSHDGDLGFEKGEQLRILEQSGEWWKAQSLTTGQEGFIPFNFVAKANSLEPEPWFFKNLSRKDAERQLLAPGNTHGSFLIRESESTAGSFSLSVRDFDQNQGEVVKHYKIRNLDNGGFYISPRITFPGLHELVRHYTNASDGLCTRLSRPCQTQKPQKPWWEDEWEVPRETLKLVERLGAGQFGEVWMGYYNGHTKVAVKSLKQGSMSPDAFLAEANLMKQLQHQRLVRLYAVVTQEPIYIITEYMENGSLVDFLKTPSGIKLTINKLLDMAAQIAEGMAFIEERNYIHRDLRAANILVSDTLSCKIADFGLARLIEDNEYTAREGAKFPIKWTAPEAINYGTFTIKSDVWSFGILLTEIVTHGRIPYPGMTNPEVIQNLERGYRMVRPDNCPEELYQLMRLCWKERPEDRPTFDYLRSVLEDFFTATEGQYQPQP
IC50 [1],IC50 [2],IC50 [4],SMILES,other results
870 nM,1400 nM,18 nM,Cc1cnc2c(NCCO)nc3cc4ccccc4cc3n12,Ratio IC50 [3]: 48
–,340 nM,18 nM,CNc1nc2cc3ccccc3cc2n2c(C)cnc12,Ratio IC50 [3]: 13; Activity [5]: 50%
–,600 nM,46 nM,Cc1cnc2c(NCCN3CCCCC3)nc3cc4ccccc4cc3n12,–
–,–,–,Cc1ccc2nc(NCCN)c3ncc(C)n3c2c1.Cl,Activity [6]: Active; Activity [7]: 50%
990 nM,950 nM,–,CNc1nc2cc3ccccc3cc2c2c1ncn2C,–
–,1500 nM,35 nM,CNCCNc1nc2cc3ccccc3cc2c2c(C)cnn12,–
1600 nM,5900 nM,58 nM,Cn1cnc2c(NCCN)nc3cc4ccccc4cc3c21,–
390 nM,1000 nM,23 nM,CNCCNc1nc2cc3ccccc3cc2n2c(C)cnc12,Activity [6]: Active; Activity [8]: inactive; Activity [9]: inactive; Activity [10]: inactive
–,8300 nM,11 nM,CNc1nc2cc3ccccc3cc2c2c(C)cnn12,–
